Two compounds from paper PMC5110367 (Nature chemical biology, 2016) can be followed below.

For one assay, the target named is T1, Y314D-Ppara (Mus musculus, UniProt P23204, Y314D).
T1 sequence (P23204 1-468 Y314D): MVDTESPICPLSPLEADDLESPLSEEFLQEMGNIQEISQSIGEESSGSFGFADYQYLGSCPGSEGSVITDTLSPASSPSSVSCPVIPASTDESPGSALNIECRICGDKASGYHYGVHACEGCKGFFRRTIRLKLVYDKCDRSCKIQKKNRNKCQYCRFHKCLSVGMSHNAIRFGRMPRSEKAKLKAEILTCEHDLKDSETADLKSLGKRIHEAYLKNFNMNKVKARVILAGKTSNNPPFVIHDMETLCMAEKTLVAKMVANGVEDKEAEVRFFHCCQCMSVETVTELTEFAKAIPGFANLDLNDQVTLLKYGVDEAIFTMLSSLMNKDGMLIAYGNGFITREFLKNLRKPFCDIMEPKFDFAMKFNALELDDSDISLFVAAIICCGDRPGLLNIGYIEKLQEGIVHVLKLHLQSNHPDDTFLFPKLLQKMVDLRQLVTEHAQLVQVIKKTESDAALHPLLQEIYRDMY
The format is cell-based. Conditions: Ppara-null astrocytes transduced with lenti-Y314D-Ppara, 4 h.

The subject of assay [1] is PPRE-driven luciferase activity. As to the kind of experiment: PPRE-luciferase assay in Ppara-null astrocytes transduced with empty vector. The format is cell-based, mouse. Conditions: 4 h. In a few lines: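 Ppara-null astrocytes came from mixed glial cultures of 7-d-old pups. They were transduced 48 h with empty-vector lentivirions and transfected with tk-PPREx3-Luc reporter. After 24 h they were treated with different doses of test compound for 4 h, then luciferase activity was read. Values are mean ± SD of three independent experiments.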

The test system of a further assay is PPRE-luciferase activity. The format is cell-based, mouse.
The subject of a further assay is CREB promoter. As to the kind of experiment: ChIP analyses of the CREB promoter. The format is cell-based. Particulars: ChIP followed by real-time PCR. A general note: Real-time PCR tracks product formation cycle by cycle.
In a further assay the target is T2, PPARβ-LBD (Homo sapiens, UniProt Q03181).
T2 sequence (Q03181 211-439 limits assumed): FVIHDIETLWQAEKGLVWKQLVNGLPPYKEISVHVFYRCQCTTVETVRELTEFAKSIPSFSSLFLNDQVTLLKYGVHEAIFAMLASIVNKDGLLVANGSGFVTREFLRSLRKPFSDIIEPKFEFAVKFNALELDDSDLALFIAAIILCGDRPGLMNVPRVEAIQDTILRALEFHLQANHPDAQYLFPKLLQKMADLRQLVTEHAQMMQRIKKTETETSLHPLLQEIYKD
The experiment in a line: GC-MS of hippocampal nuclear extracts after pull-down with GST-PPARβ-LBD. The format is binding. Particulars: mouse hippocampal nuclear extracts.

For a further assay, the target named is T3, Y464D-PPARα (Mus musculus, UniProt P23204, Y464D).
T3 sequence (P23204 1-468 Y464D): T1 sequence (P23204 1-468 Y314D) with D314Y, Y464D
The experiment in a line: Thermal shift assay of Y464D-PPARα with ligands. The class given is binding. In a few lines:
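Differential scanning fluorimetry used purified Y464D-PPARα protein (0.5–1 μg per reaction) in kit thermal shift buffer with dye, with or without test compound. The real-time cycler ran 25°C for 2 min, then 70 cycles of 27°C 15 s/26°C 1 min with 1°C auto-increment. Signal was read on the ROX filter, and melting temperature (Tm) was derived.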

The next assay addresses T4, PPARα LBD (Homo sapiens, UniProt Q07869).
T4 sequence (Q07869 239-466 limits assumed): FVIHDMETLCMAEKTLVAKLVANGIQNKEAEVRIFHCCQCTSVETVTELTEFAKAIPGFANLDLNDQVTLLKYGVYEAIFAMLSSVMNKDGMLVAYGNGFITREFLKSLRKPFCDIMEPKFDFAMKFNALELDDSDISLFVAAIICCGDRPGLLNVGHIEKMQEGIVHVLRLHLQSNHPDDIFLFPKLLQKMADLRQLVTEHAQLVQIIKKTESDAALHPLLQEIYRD
As to the kind of experiment: Lanthascreen TR-FRET PPAR-alpha coactivator assay. The format is biochemical.

The target of a further assay is T5, FL-Ppara (Mus musculus, UniProt P23204).
T5 sequence (P23204 1-468): T1 sequence (P23204 1-468 Y314D) with D314Y
The class given is cell-based. Conditions: Ppara-null astrocytes transduced with lenti-FL-Ppara, 4 h.

The subject of the next assay is PPRE luciferase activity. As to the kind of experiment: PPRE-luciferase assay in Pparb-null astrocytes. The format is cell-based, mouse. Conditions: for inhibition by GW9662 of ligand-mediated increase in PPRE-luciferase activity: Pparb-null astrocytes pre-treated with PPARγ-antagonist GW9662; for PPRE luciferase activity: Pparb-null astrocytes, 4 h. Summed up:
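Astrocytes were taken from mixed glial cultures of 7-day-old Pparb-null mouse pups and pretreated with the PPARγ antagonist GW9662. At 60–70% confluence they were transfected with tk-PPREx3-Luc reporter. After 24 h they were treated with graded concentrations of test compound for 4 h, then luciferase activity was read.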

Where [2] appears, read: Ppara-null hippocampal neurons transduced with lenti-Y314D/Y464D-Ppara.
[3] abbreviates: Ppara-null hippocampal neurons transduced with lenti-Y464D-Ppara.

The term EC50 denotes the concentration giving half of the maximal effect.

Structures are written as SMILES. Where a chain is given by its changes, count along the chain named. Read-outs that look alike come from different tables or passages of the source.

As for `CCCCCCCCCCCCCCCC(N)=O` [HEX, hexadecanamide], the PPRE-luciferase activity result on Y314D-Ppara was “partial induction of PPRE-luciferase activity”; in the assay with PPRE-luciferase activity (setting [2]) it was “completely abrogated the PPRE-luciferase activity”; in the assay on PPRE-luciferase activity (setting [3]) it was “completely abrogated the PPRE-luciferase activity”. The PPRE-driven luciferase activity result in [1] is “remained unable to induce PPRE-driven luciferase activity”. The “recruitment of PPARα and PGC1α to the CREB promoter” value with CREB promoter was “stimulated the recruitment of PPARα and its coactivator PGC1α to the CREB promoter”. Also, at PPARβ-LBD, the “GC-MS peak after pull-down with PPARβ-LBD” value is on record as “did not exhibit any peak”. At Y464D-PPARα, the “effect on Tm” value is recorded as “did not alter the Tm”. Moreover, the EC50 at PPARα LBD came out at 5.26 µM. Also, the PPRE-luciferase reporter activity result at FL-Ppara is “markedly induced PPRE reporter activity”. Also, the “inhibition by GW9662 of ligand-mediated increase in PPRE-luciferase activity” value in the assay on PPRE luciferase activity is recorded as “remained unable to inhibit”. For the same compound, the PPRE luciferase activity entry in the assay on PPRE luciferase activity is listed as “markedly increased PPRE luciferase activity”.

Turning to `CCCCCCCCC=CCCCCCCCC(N)=O` [OCT, 9-octadecenamide], the PPRE-luciferase activity entry at Y314D-Ppara is given as “partial induction of PPRE-luciferase activity”; with PPRE-luciferase activity (setting [2]), “completely abrogated the PPRE-luciferase activity”; with PPRE-luciferase activity (setting [3]), “completely abrogated the PPRE-luciferase activity”. In addition, the PPRE-driven luciferase activity entry in assay [1] is recorded as “remained unable to induce PPRE-driven luciferase activity”. The “recruitment of PPARα and PGC1α to the CREB promoter” value in the assay on CREB promoter is “stimulated the recruitment of PPARα and its coactivator PGC1α to the CREB promoter”. The “GC-MS peak after pull-down with PPARβ-LBD” value at PPARβ-LBD is “did not exhibit any peak”. On Y464D-PPARα, the “effect on Tm” value was “did not alter the Tm”. This compound registered an EC50 on PPARα LBD of 4.84 µM. Also, on FL-Ppara, the PPRE-luciferase reporter activity entry is “markedly induced PPRE reporter activity”. The “inhibition by GW9662 of ligand-mediated increase in PPRE-luciferase activity” value with PPRE luciferase activity is recorded as “remained unable to inhibit”. The PPRE luciferase activity result in the assay with PPRE luciferase activity is “markedly increased PPRE luciferase activity”.
